We go through five compounds from paper PMC5012948 (ChemMedChem, 2016).

Molecules are shown by their SMILES. Values joined by “and” are separate entries in the source; they are usually repeats but may differ in a detail not shown here. Equal entries are not always repeated. Where two headings read alike, the source gives them in different places.

For one assay, the target named is SaHepPPS (Staphylococcus aureus, UniProt Q2FYG6). In words: biochemical. Format: biochemical. The following applies: for Kd: substrate inhibition at high substrate concentrations.
For assay [1], the system named is coupling enzymes (phosphatase and purine nucleoside phosphorylase). Put plainly: Control: inhibition of the coupling enzymes by high FPP and IPP. It counts as biochemical.
The test system of assay [2] is S. aureus (Newman strain). In words: S. aureus cell growth inhibition. Format: cell-based, Staphylococcus aureus.
For the next assay, the system named is S. aureus. In words: Synergy/antagonism two-drug combination assay. It counts as cell-based, Staphylococcus aureus. In outline:
(§1)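 Checkerboard-style two-drug combinations of the test compound with antibiotics. Conversely, the test compound ran as a 3× gradient, 40 μg/mL to 18 ng/mL, with each antibiotic at half its MIC. New MICs came from Gompertz fits.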

The subject of the next assay is B. subtilis. Put plainly: Synergy/antagonism two-drug combination assay. It counts as cell-based, Bacillus subtilis. The following applies: 10 + sulfamethoxazole. In outline: as §1
In assay [3] the test system is B. subtilis and S. aureus. Put plainly: Synergy/antagonism assays, average FICI over both organisms. Format: cell-based. As to conditions: drugs in combination with 10, both organisms, n = 24. In short, it runs like this:
as §1

The next assay concerns human FPPS. As to conditions: cited from earlier work.

As usually defined, the Kd is the free concentration of one partner at which half of the binding sites on the other are occupied at equilibrium, for simple one-to-one binding. Consider `CC(C)=CCC/C(C)=C/CC/C(C)=C/CO[P@@](=O)(O)OP(=O)(O)O` (stereo in doubt) [FPP, farnesyl diphosphate], for which the equilibrium dissociation constant (Kd) at SaHepPPS (Kd (dissociation constant for the inhibitory SES ternary complex)) is 35 µM and ~35 µM. The “inhibition of the coupling enzymes” value in assay [1] is “this is not the case”.

As a reminder, the Km is the substrate concentration at which the rate is half of its maximum. One may read the Vmax as the top rate of the reaction or transport when substrate is in excess. On to `CC(C)=CCC/C(C)=C/CC/C(C)=C/CC/C(C)=C/COP(=O)(O)OP(=O)(O)O` [GGPP, geranylgeranyl diphosphate], for which, at SaHepPPS (GGPP as substrate), the Michaelis constant (Km) worked out at 652 µM and the Vmax amounted to 2.2 µM/min. Further, at SaHepPPS (high concentrations), the “substrate-inhibition effect at high concentrations” value is “did not exhibit the substrate-inhibition effect”.

As to `C=C(C)CCOP(=O)(O)OP(=O)(O)O` [IPP, isopentenyl diphosphate], the Kd on SaHepPPS (read-out: Kd (dissociation constant for the inhibitory SES ternary complex)) was 300 ± 40 µM. Further, the “inhibition of the coupling enzymes” value in assay [1] is given as “this is not the case”.

`CCCCCCCCCCCCC[n+]1ccn(CC(P(=O)([O-])O)P(=O)(O)O)c1` (centres unmarked) [compound 10]: the “IC50 for S. aureus cell growth inhibition” value in assay [2] was 7 µg/mL. Moreover, the FICI was determined as 1.40 in the assay on S. aureus (10 + ampicillin), 1.85 in the assay with S. aureus (10 + tetracycline) and 1.73 in the assay with B. subtilis. In addition, in assay [3], the FICIavg is given as 1.43 ± 0.37.

The term IC50 denotes the point on the concentration scale where inhibition reaches its midpoint. On SaHepPPS, `O=P(O)(O)C(O)(Cn1ccnc1)P(=O)(O)O` [compound 15, zoledronate] yielded a half-maximal inhibitory concentration (IC50) of around 100 µM. Further, the “activity against human FPPS” value in the assay on human FPPS is “potent activity”.
